An excerpt weighted towards active compounds, which were near 2.3% of everything screened.
TRPC6 inhibitor: blocks the mouse TRPC6 cation channel | HEK293-TRPC6, membrane potential dye, ACh-evoked depolarization; hits give low values | AID 2553 | hit rate 1.1% among 310,000 | Q61143 | B-score at 10 µM;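 active = B-score under library mean minus 3 SD, initial fluorescence not abnormally high, positive integrated signal ratio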;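 note: B-score derived from integrated fluorescence ratio over the kinetic read; more negative B-score means stronger inhibition of depolarization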
Target sequence (Q61143 whole entry, looked up): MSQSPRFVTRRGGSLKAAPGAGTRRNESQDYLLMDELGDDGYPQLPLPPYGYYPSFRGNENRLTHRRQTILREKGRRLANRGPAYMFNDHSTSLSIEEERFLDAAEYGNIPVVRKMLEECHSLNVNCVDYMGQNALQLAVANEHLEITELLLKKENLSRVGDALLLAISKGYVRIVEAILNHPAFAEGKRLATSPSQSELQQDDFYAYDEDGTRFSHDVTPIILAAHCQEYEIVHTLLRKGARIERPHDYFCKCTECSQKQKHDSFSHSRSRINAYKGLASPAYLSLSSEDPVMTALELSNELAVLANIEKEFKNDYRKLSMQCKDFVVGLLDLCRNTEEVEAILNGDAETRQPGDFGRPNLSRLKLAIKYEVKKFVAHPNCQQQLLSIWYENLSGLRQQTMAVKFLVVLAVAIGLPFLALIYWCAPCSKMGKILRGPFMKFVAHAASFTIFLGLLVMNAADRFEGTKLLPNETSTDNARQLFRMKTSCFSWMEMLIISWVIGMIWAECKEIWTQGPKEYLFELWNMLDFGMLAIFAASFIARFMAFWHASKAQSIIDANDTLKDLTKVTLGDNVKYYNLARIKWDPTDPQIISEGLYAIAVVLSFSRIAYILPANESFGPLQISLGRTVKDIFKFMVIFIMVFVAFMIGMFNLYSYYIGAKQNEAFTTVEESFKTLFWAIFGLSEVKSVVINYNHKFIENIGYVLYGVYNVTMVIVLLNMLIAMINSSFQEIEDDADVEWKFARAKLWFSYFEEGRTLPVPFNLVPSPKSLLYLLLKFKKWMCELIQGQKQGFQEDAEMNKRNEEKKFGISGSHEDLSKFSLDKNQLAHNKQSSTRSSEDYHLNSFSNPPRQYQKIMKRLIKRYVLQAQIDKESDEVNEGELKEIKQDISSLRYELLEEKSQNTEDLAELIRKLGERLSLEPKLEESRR
TRPC4 PAM: allosterically enhances the mouse TRPC4 cation channel | B-score at 10 µM | HEK293 TRPC4beta/mu-opioid, DAMGO EC20, Fluo-4 Ca2+ flux; hits give high values | Q9QUQ5 | hit rate 0.42% among 310,000;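 active = B-score of calcium response area above 5 SD of library B-scores, with initial fluorescence ratio within 5 SD of library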;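 note: B-score of integrated fluorescence ratio over time as area under calcium response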
TRPC4 agonist: TRPC4 (mouse) channel activation. Q9QUQ5. HEK293 TRPC4beta/mu-opioid, Fluo4 calcium fluorescence; hits give high values. B-score at 10 µM. hit rate 0.49% among 310,000. AID 2237;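 active = B-score above 5 SD of library B-scores, and initial fluorescence ratio not above library mean plus 5 SD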;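 note: positive B-score marks a calcium rise read as TRPC4 activation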
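Test system: HEK293 cells stably co-expressing mouse TRPC4beta and mu-opioid receptor | Schedule: Fluo4 dye loading 45 min at room temperature, 110 s recording | Measured by: Kinetic Fluo4 calcium fluorescence, 5 s baseline at 1 Hz | Evaluation: B score of integrated ratio | Controls: Buffer (low) and maximal DAMGO (high)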
TRPC6 activator: activators of mouse TRPC6 channel; Q61143; HEK293-TRPC6 membrane potential dye fluorescence; hits give high values; B-score at 10 µM; hit rate 0.13% among 310,000; AID 2550;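 active = B-score of the integrated fluorescence ratio above library mean plus 3 SD, and starting fluorescence ratio within library mean plus 5 SD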;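 note: higher score means more depolarization so channel activation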
TRPC4 block: TRPC4 (mouse) channel inhibition; Q9QUQ5; HEK293 TRPC4beta/mu-opioid, DAMGO-evoked Fluo4 calcium flux; hits give low values; B-score at 10 µM; hit rate 0.39% among 300,000;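 active = B-score over 3 SD under the library average, no early fluorescence shift, positive overall ratio signal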
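Assay system: HEK293 cells with stable TRPC4beta plus mu-opioid receptor expression. Dosing: single dose. Measured by: Fluo4 Ca2+ flux fluorescence. Also added: DAMGO in two steps, submaximal then maximal. Read-out: B score from integrated Fluo4 fluorescence ratio.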
TRPC4 spec 2: second check of whether TRPC6 inhibitors also affect mouse TRPC4; shares compounds with TRPC6 inhibitor; HEK293 TRPC4/MOR, membrane potential dye fluorescence; channel activated by saturating DAMGO dose; inhibition, % at 10 µM; hit rate 42% among 920; AID 2776;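 active = compounds whose fluorescence signal differed from control wells by over 3 SD, either direction, in both duplicate plates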
TRPC4 spec: mouse TRPC4 off-target activity of TRPC6 inhibitors; shares compounds with TRPC6 inhibitor; HEK293 TRPC4/mu-opioid, membrane potential fluorescence; activity change, negative = inhibition, % at 10 µM; hit rate 61% among 920;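 active = rise or fall in signal beyond 3 SD of buffer-only wells in both replicate plates, either sign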;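 note: integrated kinetic ratio of fluorescence range over baseline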
HEK293 MPD ctr 2-1: second counter-screen for TRPC6 inhibitors: parental HEK293 cells; hit rate 31% among 920; signal change vs control, % at 10 µM; parental HEK293 membrane potential dye fluorescence; maximal acetylcholine challenge after compound addition; AID 2779; shares compounds with TRPC6 inhibitor;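 active = membrane potential signal moving either way by over 3 SD of the maximum-effect control, in both duplicate plates, meaning non-specific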
HEK293 MPD ctr-1: checks TRPC6 inhibitor effects in parental HEK293 cells; shares compounds with TRPC6 inhibitor; hit rate 60% among 920; membrane potential signal change, % at 10 µM; parental HEK293 membrane potential dye fluorescence;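 active = membrane potential signal shifting up or down by more than 3 SD of buffer-only wells, on both duplicate plates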
HEK293 MPD ctr-2: checks TRPC6 modulator effects in parental HEK293 cells. shares compounds with TRPC6 inhibitor. membrane potential dye fluorescence. membrane potential signal change, % at 10 µM. hit rate 51% among 2,400. AID 488924;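 active = membrane potential signal moves up or down beyond 5 SD from buffer-only wells, on both duplicate plates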
HEK293 MPD ctr 2-2: second check of TRPC6 modulator effects in parental HEK293 cells | hit rate 14% among 2,400 | shares compounds with TRPC6 inhibitor | membrane potential dye fluorescence; after compound, maximal acetylcholine stimulation | inhibition, % at 10 µM;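 active = membrane potential signal drops by more than 5 SD from the mean control signal, in both duplicate plates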;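 note: plate controls were acetylcholine ECmax control wells for no effect and buffer only wells for full effect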
TRPC4 ctr mod: selectivity of TRPC6 modulators against mouse TRPC4. shares compounds with TRPC6 inhibitor. AID 488927. hit rate 69% among 2,400. percent change from control (negative = decrease, positive = increase), % at 10 µM. HEK293 TRPC4/mu-opioid, membrane potential fluorescence;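 active = membrane potential signal moved up or down beyond 5 SD of buffer control wells, in both duplicate plates, actives on both sides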;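 note: plate controls were assay buffer wells for no effect and DAMGO maximal-effect wells for full effect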
TRPC4/MOR inh 2: second check of whether TRPC6 modulators also affect mouse TRPC4; shares compounds with TRPC6 inhibitor; HEK293 TRPC4/mu-opioid, membrane potential dye fluorescence; stimulated with maximal-effect DAMGO; inhibition, % at 10 µM; hit rate 55% among 2,400; AID 488928;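 active = drop in membrane potential signal beyond 5 SD of the control wells in both duplicate plates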;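 note: TRPC4 counter screen for TRPC6 hits run under conditions tuned for TRPC6 not TRPC4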
TRPC6 block conf: mouse TRPC6 inhibitor confirmation | shares compounds with TRPC6 inhibitor | HEK293-TRPC6, membrane potential dye, ACh-evoked depolarization | inhibition, % at 10 µM | hit rate 43% among 3,300;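 active = fluorescence ratio falls more than 5 SD below the full-stimulation control mean, in both duplicate runs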;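 note: integrated fluorescence ratio of peak minus minimum over baseline after agonist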
TRPC6 act conf: confirmation of mouse TRPC6 activators; shares compounds with TRPC6 inhibitor; AID 488961; HEK293-TRPC6 membrane potential dye fluorescence, FDSS; activation, % at 10 µM; hit rate 11% among 2,800;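 active = ratio signal rise beyond 5 SD above unstimulated control wells' mean, seen in both duplicate runs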;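 note: plate controls were buffer EC0 wells for no effect and acetylcholine ECmax response for full effect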
Numbers without * were called inactive.

Cc1nn2c(COc3ccc(NC(=O)c4ccccc4Cl)cc3)nnc2c2ccccc12 was read as TRPC6 inhibitor inactive, TRPC4 PAM inactive, TRPC4 agonist inactive, TRPC6 activator inactive and TRPC4 block inactive.
For CCN(CC)CCCNc1nc(-c2ccccc2)nc2ccccc12 the results were TRPC6 inhibitor -8.82*, TRPC4 PAM inactive, TRPC4 agonist inactive, TRPC6 activator inactive, TRPC4 block inactive, TRPC4 spec 2 40.0%*, TRPC4 spec -27.2%*, HEK293 MPD ctr 2-1 35.0%*, HEK293 MPD ctr-1 -355.0%*, TRPC6 block conf 76.4%* and TRPC6 act conf inactive.
`CC(C)Cc1nnc(NC(=O)c2cc([N+](=O)[O-])ccc2N2CCOCC2)s1` gave TRPC6 inhibitor -5.22*, TRPC4 PAM inactive, TRPC4 agonist inactive, TRPC6 activator inactive, TRPC4 block inactive, HEK293 MPD ctr-2 inactive, HEK293 MPD ctr 2-2 inactive, TRPC4 ctr mod inactive, TRPC4/MOR inh 2 inactive, TRPC6 block conf inactive and TRPC6 act conf inactive.
For CCOC(=O)N1CCN(C(=O)c2cn(CC)c3ccc(S(=O)(=O)N4CCOCC4)cc3c2=O)CC1 the results were TRPC6 inhibitor inactive, TRPC4 PAM inactive, TRPC4 agonist inactive, TRPC6 activator inactive and TRPC4 block inactive.
`CCCCN(CCCC)c1cn[nH]c(=O)c1Cl` gave TRPC6 inhibitor -6.86*, TRPC4 PAM inactive, TRPC4 agonist inactive, TRPC6 activator inactive, TRPC4 block inactive, TRPC4 spec 2 inactive, TRPC4 spec 20.6%*, HEK293 MPD ctr 2-1 inactive, HEK293 MPD ctr-1 11.3%* and TRPC6 block conf inactive.
COc1ccc2[nH]c3c(C)c4ccncc4c(C)c3c2c1 was read as TRPC6 inhibitor -6.21*, TRPC4 PAM inactive, TRPC4 agonist inactive, TRPC6 activator inactive, TRPC4 block inactive, HEK293 MPD ctr-2 -159.0%*, HEK293 MPD ctr 2-2 inactive, TRPC4 ctr mod -43.0%*, TRPC4/MOR inh 2 33.0%*, TRPC6 block conf inactive and TRPC6 act conf inactive.
COc1ccc(NC(=O)CN(C)C(=O)Cn2cnc3c2c(=O)n(C)c(=O)n3C)cc1 was read as TRPC6 inhibitor inactive, TRPC4 PAM inactive, TRPC4 agonist inactive, TRPC6 activator inactive and TRPC4 block inactive.
CSCCC(NC(=O)COc1ccccc1)C(=O)OCc1ccc([N+](=O)[O-])cc1 (stereo not given) was read as TRPC6 inhibitor inactive, TRPC4 PAM inactive, TRPC4 agonist inactive, TRPC6 activator inactive and TRPC4 block inactive.
Screening CCC(C(=O)NC1CCCCC1)n1c(SCc2ccccc2F)nc2ccncc21 (stereo not given) returned TRPC6 inhibitor -5.23*, TRPC4 PAM inactive, TRPC4 agonist inactive, TRPC6 activator inactive, TRPC4 block inactive, HEK293 MPD ctr-2 inactive, HEK293 MPD ctr 2-2 inactive, TRPC4 ctr mod inactive, TRPC4/MOR inh 2 inactive, TRPC6 block conf inactive and TRPC6 act conf inactive.
`CCCc1ncc(C(O)(c2ccccc2)c2ccc(C)cc2)n1C` (stereo not given) gave TRPC6 inhibitor inactive, TRPC4 PAM inactive, TRPC4 agonist inactive, TRPC6 activator inactive and TRPC4 block inactive.
Cc1[nH]c2ccccc2c1/C=N/Nc1ccc([N+](=O)[O-])cc1 was read as TRPC6 inhibitor inactive, TRPC4 PAM inactive, TRPC4 agonist inactive, TRPC6 activator 11.5*, TRPC4 block inactive, HEK293 MPD ctr-2 143.5%*, HEK293 MPD ctr 2-2 inactive, TRPC4 ctr mod 35.5%*, TRPC4/MOR inh 2 inactive, TRPC6 block conf inactive and TRPC6 act conf 56.0%*.
Screening CCC(=O)Nc1cccc(NC(=O)c2cccc([N+](=O)[O-])c2)c1 returned TRPC6 inhibitor inactive, TRPC4 PAM inactive, TRPC4 agonist inactive, TRPC6 activator inactive and TRPC4 block inactive.
For O=c1[nH]c(CN2CCN(C/C=C/c3ccccc3)CC2)nc2cc(Cl)ccc12 the results were TRPC6 inhibitor -5.3*, TRPC4 PAM inactive, TRPC4 agonist inactive, TRPC6 activator inactive, TRPC4 block inactive, HEK293 MPD ctr-2 inactive, HEK293 MPD ctr 2-2 inactive, TRPC4 ctr mod 8.5%*, TRPC4/MOR inh 2 44.0%*, TRPC6 block conf inactive and TRPC6 act conf inactive.
`COc1cccc(CNC23CC4CC(CC(C4)C2)C3)c1OCc1ccccc1` gave TRPC6 inhibitor -7.85*, TRPC4 PAM inactive, TRPC4 agonist inactive, TRPC6 activator 15.3*, TRPC4 block inactive, HEK293 MPD ctr-2 752.5%*, HEK293 MPD ctr 2-2 inactive, TRPC4 ctr mod 147.0%*, TRPC4/MOR inh 2 80.0%*, TRPC6 block conf 77.5%* and TRPC6 act conf 241.0%*.
Screening Cc1occc1C(=O)Nc1cnn(CCCC(=O)O)c1 returned TRPC6 inhibitor inactive, TRPC4 PAM inactive, TRPC4 agonist inactive, TRPC6 activator inactive and TRPC4 block inactive.
COc1ccccc1C(=O)NNC(=O)C1CC=CCC1 (stereo not given) was read as TRPC6 inhibitor inactive, TRPC4 PAM inactive, TRPC4 agonist inactive, TRPC6 activator inactive and TRPC4 block inactive.
